Assay outcomes from PubChem BioAssay.
Shown are actives, neighbours in structure and some others; about 1.1% of the full set was active somewhere.
FAS-TE inh: FAS thioesterase domain inhibitors, primary screen, biochemical, fluorescence intensity, uHTS; Fatty acid synthase (Homo sapiens), P49327; recombinant FAS-TE, OMFH fluorogenic substrate, fluorescence endpoint; inhibition, % at 15 µM; 360,000 compounds, 0.67% hits; AID 602261, 2012;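 active = compounds whose normalised, plate-corrected inhibition of enzyme fluorescence in the single-dose primary screen is 50% or more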;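 note: 0% = DMSO with enzyme and 100% = substrate without enzyme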
Arr AP2 block: inhibitors of beta-arrestin/AP2 binding, primary screen, biochemical, GPCR trafficking, flow cytometry; beta-arrestin 1 C-terminal peptide binding to AP2 beta2-adaptin appendage (human); FITC-arrestin peptide / GST-AP2 beads; AP2 beta2 appendage carries R879A mutation; inhibition, % at 10 µM; 340,000 compounds, 0.31% hits; AID 504490, 2011;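 active = inhibition above a set limit, near 3 SD of compounds lacking own fluorescence, cut at about 54% in these data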;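 note: plate controls were DMSO wells for no effect and 5 µM unlabelled arrestin peptide for full effect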
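Material – GST-tagged AP2 beta2-adaptin appendage (R879A) on 4 µm glutathione beads · Probe or stimulus – fluorescein-tagged arrestin peptide at 50 nM final · Timing – 12 min plus 1 h, RT · Detection – bead flow cytometry, FITC channel · Read-out basis – inhibition as reduced fluorescein signal on beads, percent · Medium – PBS plus Tween 20 (0.05%) and BSA (0.1%)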
GASC-1 inh: inhibitors of GASC-1 histone demethylase, primary screen, biochemical, fluorescence, DELFIA europium. Lysine-specific demethylase 4C (Homo sapiens), Q9H3R0. GST-JMJD2C(1-420) H3K9me3 demethylation. inhibition, % at 2.35 µM. 330,000 compounds, 0.069% hits. AID 2099, 2009;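 active = more than half of a compound's replicate wells show inhibition beyond 50%, single wells judged on their own value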;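 note: signal counts dimethyl H3K9 product captured on neutravidin plate; 0% = median of DMSO wells and 100% = 0.3 times that DMSO median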
SENP1 FRET inh: human SENP1 catalytic domain inhibitors, primary screen, biochemical, FRET, uHTS. inhibition, % at 10 µM. recombinant SENP1 catalytic domain, CyPet-SUMO1-YPet FRET cleavage. AID 624204, 2012. Sentrin-specific protease 1 (Homo sapiens), Q9P0U3. 360,000 compounds, 0.21% hits;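 active = inhibition at least 30% at 10 µM, raw YFP signal under a set limit, fluorescence ratio 0.5 to 1.5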;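 note: 0% = enzyme with DMSO and 100% = no enzyme wells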
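Assay system – human recombinant His6-tagged SENP1 catalytic domain enzyme · Input – SENP1 enzyme, 20 pM final · Buffer or medium – Tris pH 8 buffer plus EDTA, NaCl, BME, BSA, NP40, catalase · Schedule – 50 min reaction at room temperature · Technique – FRET read of cyan and yellow fluorescence · Control set – no-enzyme wells low, DMSO-plus-enzyme wells high control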
* marks the source's active call; other numbers are inactive results; . = no result shown.

SMILES	FAS-TE inh	Arr AP2 block	GASC-1 inh	SENP1 FRET inh
O=C1C=C(NCc2ccc3c(c2)OCO3)CC(c2ccccc2)C1 (stereo not given)	.	.	61*	.
CCOC(=O)[C@H]1[C@H]2COc3ccccc3[C@@H]2N2C(=O)CN(Cc3ccc(C)cc3)C(=O)[C@@]12C	-35	28	.	34*
O=C(NCc1cccs1)c1cccnc1C(=O)O	-6	25	59*	2
O=C1[C@H]2[C@@H](c3ccc(F)cc3)N3C(=O)N(c4ccccc4)C(=O)[C@@]3(Cc3ccc(Cl)cc3)[C@H]2C(=O)N1C1CCCCC1	94*	18	-1	3
Cc1ccc(CNC(=O)CN2C(=O)CSc3ccc(S(=O)(=O)N4CCC(C)CC4)cc32)cc1	38	2	-2	2
Cc1ccc(S(=O)(=O)c2nnn3c2nc(NC2CCN(Cc4ccccc4)CC2)c2ccccc23)cc1C	86*	0	14	-7
CCOC(=O)Nc1cc(C)c(Cl)cc1OC	-4	3	51*	2
Cc1noc(C)c1NC(=O)N(C)C[C@H]1Oc2ccc(NC(=O)Cn3cnnn3)cc2C(=O)N([C@H](C)CO)C[C@@H]1C	-7	-4	66*	-2
CCc1ccc(CCC(=O)Nc2sc3c(c2C#N)CCCC3)o1	13	6	51*	-9
CCOC(=O)C(C)Oc1ccsc1C(=O)OC (stereo not given)	.	.	51*	.
CN(C(=O)c1cccc(NC(=O)Cc2ccc(NC(=O)C3CCN(S(=O)(=O)c4cccc([N+](=O)[O-])c4)CC3)cc2)c1)C1CCC1	2	-13	.	5
O=c1cc(C(F)(F)F)nc(-c2cccnc2)[nH]1	7	4	-3	0
Cc1cc(C)nc(NCc2ccc(Cl)cc2)n1	3	7	68*	0
CS(=O)(=NS(=O)(=O)c1ccc(Cl)cc1)c1ccccc1 (stereo not given)	-3	-2	-7	0
CC(C)Cn1c(N)c(C(=O)COC(=O)c2c(O)c(Cl)cc(Cl)c2Cl)c(=O)n(C)c1=O	15	21	30	1
O=C1c2cccc3cc([N+](=O)[O-])cc(c23)C(=O)N1CCN1CCCC1	-8	-2	5	70*
COc1cc(/C=C2\SC(N)=NC2=O)ccc1O	-7	6	31	40*
C=CCN1C(=O)C2(NNc3ccccc3O2)c2ccccc21 (stereo not given)	2	2	12	81*
C[C@H]1CN(Cc2ccccc2)C(=O)[C@@H]1CC(=O)NCc1ccccc1	-5	-6	-12	2
C#CCOCCOCCOCCNc1nc(N2CCN(C(=O)[C@H](CCCCN)n3cc([C@@H](N)[C@H](C)CC)nn3)CC2)nc(N2CCN(C(=O)[C@H](CCC(=O)O)n3cc([C@@H](N)CCSC)nn3)CC2)n1	-8	-7	52*	-2
Nc1c(C(=O)NCC2CCCO2)sc2nc3c(c(-c4ccco4)c12)CC/C3=C\c1ccco1 (stereo not given)	10	56*	.	-21
O=C(Nc1nnc(-c2cccnc2)o1)c1cccc([N+](=O)[O-])c1	.	.	35	.
COC(=O)c1ccccc1NC(=O)Nc1cnccn1	-7	7	10	2
CCN1C(=O)[C@H]2[C@@H](c3ccc(-c4ccc(C(C)=O)cc4)cc3)N3CCCC[C@@]3(C(=O)OC)[C@H]2C1=O	32	-5	-14	2
COCCNC(=O)C(c1ccc(OC)cc1)N(Cc1ccco1)C(=O)CCC(=O)Nc1ccccn1 (stereo not given)	0	-4	4	0
SMILES	FAS-TE inh	Arr AP2 block	GASC-1 inh	SENP1 FRET inh
CSc1nc2[nH]c3c(c2c2nnnn12)CCCC3	0	25	25	-2
Cc1cccc([C@@H]2[C@@H]3C(=O)N(Cc4ccccc4)C(=O)[C@@H]3[C@]3(Cc4ccc(Cl)cc4)C(=O)N(c4ccc(Br)cc4)C(=O)N23)c1	90*	1	11	-2
COc1ccccc1N1CCN(S(=O)(=O)CCNC(=O)/C=C/c2ccc3c(c2)OCO3)CC1	3	.	.	0
O=C1N/C(=N/Nc2ccccc2)S/C1=C\c1ccccc1	1	-14	10	105*
CC1CN(C(=O)COC(=O)c2cc([N+](=O)[O-])ccc2Cl)CC(C)O1 (stereo not given)	26	-3	-11	1
CCOC(=O)NC(=O)c1cn(Nc2ccccc2)c(=O)[nH]c1=O	-4	-4	0	1
O=S(=O)(NCCc1ccc(Cl)cc1)c1cccc2cccnc12	8	-7	13	2
CC(C)(C)n1ncc2c(=O)n(Cc3cccc(Cn4cnc5c(cnn5C(C)(C)C)c4=O)c3F)cnc21	55*	-3	.	-1
CC(C)(C)c1cc[n+](-c2[nH]c(=O)sc2/C=N/NC([S-])=Nc2ccccc2)cc1	-7	28	1	46*
COc1ccccc1CNC(=O)c1cc(-c2ccccc2)nn1CC1CC(c2cccnc2)=NO1 (stereo not given)	-12	-1	57*	4
COc1ccccc1N1CCN(C2=Nc3cccc4cccc2c34)CC1	3	11	12	95*
Cn1c(COc2ccc([N+](=O)[O-])cc2)nnc1SCC(N)=O	-5	1	6	3
CC(OC(=O)C1CSC2(c3ccc(F)cc3)CCC(=O)N12)C(=O)NC(N)=O (stereo not given)	-2	4	54	1
CN1CCN(c2ccc(-c3cc(NC=O)c4ncc(-c5ccc(F)c(Cl)c5)n4c3)cc2)CC1	14	.	.	46
Cc1cc(C(=O)NC(=S)Nc2ccccc2N2CCOCC2)ccc1[N+](=O)[O-]	20	9	-3	3
O=[N+]([O-])c1cc(-c2cnc3ccccc3n2)ccc1Oc1ccc(F)cc1	23	4	62*	-1
C[C@@H]1C(c2cccc(Cl)c2)=NN(c2ccc(Br)cc2)[C@H]1C(=O)N1CCOC1=O	56*	1	.	-44
CC(=O)N=c1c(C#N)cc2c(=O)n3ccccc3nc2n1Cc1ccccc1	54*	3	9	-24
COC(=O)[C@H]1C[C@H](OC(=O)NCC2CCCCC2)[C@@]2(O)CN(S(=O)(=O)c3ccc(C)cc3)CC2[C@H]1C(=O)OC (stereo not given in full)	3	.	.	-1
O=[N+]([O-])c1ccc(N=Nc2c(O)[nH]c3ccc(F)cc23)cc1	2	-8	5	49*
COc1ccccc1/C=C/C(=O)OC(C)CN1CCOCC1 (stereo not given)	-7	-6	9	1
CC1=C/C(=C\C=C(C#N)C#N)N(C)c2ccccc21	4	3	0	72*
Cc1cc(O)c(C=O)c2c1C(=O)Oc1c(CO)c(O)c3c(c1O2)C(O)OC3=O (stereo not given)	0	4	.	30*
Cn1c(SCC(=O)NC2CC2)nnc1C(F)(F)F	-10	-22	-3	1
Cc1ccc2cc(C=C(C#N)C#N)c(N3CCCCC3)nc2c1	0	7	-27	-1
